The values that follow come from ChEMBL document CHEMBL4680310, “Identification of N-acyl-N-indanyl-α-phenylglycinamides as selective TRPM8 antagonists designed to mitigate the risk of adverse effects” (Bioorg Med Chem, 2021).

Data set [1] deals with CYP3A4 (Homo sapiens, UniProt P08684). Put plainly: Inhibition of CYP3A4 in human liver microsomes assessed as reduction in 1'-hydroxymidazolam formation using midazolam as substrate at 10 uM preincubated with enzyme and NADPH followed by substrate addition and measured after 10 mins by HPLC/MS-MS analysis relative to control. Conditions: probe midazolam (1'-hydroxymidazolam formation). The data set is classed as ADME. The gist of the method: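 Compound at 100 µM was pre-incubated at 37 °C with human liver microsomes (0.5 mg/mL) in 0.1 M phosphate pH 7.4 with 5 mM MgCl₂ and 1 mM NADPH. The mix was then diluted 10-fold into 25 µM midazolam in the same buffer and incubated 10 min at 37 °C. Ice-cold acetonitrile stopped the reaction. 1′-Hydroxymidazolam was quantified by HPLC-MS/MS, with ketoconazole (1 µM) as reference inhibitor.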
CYP3A4, sequence (P08684 whole entry): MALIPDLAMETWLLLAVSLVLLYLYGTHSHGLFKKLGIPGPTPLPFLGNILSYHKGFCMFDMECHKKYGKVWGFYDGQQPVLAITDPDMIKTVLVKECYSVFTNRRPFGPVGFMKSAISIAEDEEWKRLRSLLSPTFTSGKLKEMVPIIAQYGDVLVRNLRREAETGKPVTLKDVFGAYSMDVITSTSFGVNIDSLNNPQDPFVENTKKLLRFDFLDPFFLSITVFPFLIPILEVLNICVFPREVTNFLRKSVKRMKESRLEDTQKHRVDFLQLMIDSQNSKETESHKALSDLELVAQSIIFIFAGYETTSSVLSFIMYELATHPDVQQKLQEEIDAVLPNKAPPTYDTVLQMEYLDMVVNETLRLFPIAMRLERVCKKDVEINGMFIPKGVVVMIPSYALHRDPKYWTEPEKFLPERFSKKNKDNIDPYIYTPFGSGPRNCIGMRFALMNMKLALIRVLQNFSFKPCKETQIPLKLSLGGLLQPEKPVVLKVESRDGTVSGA

The target in data set [2] is T1, Nuclear receptor subfamily 1 group I member 2 (Homo sapiens, UniProt O75469).
T1 sequence (O75469 whole entry): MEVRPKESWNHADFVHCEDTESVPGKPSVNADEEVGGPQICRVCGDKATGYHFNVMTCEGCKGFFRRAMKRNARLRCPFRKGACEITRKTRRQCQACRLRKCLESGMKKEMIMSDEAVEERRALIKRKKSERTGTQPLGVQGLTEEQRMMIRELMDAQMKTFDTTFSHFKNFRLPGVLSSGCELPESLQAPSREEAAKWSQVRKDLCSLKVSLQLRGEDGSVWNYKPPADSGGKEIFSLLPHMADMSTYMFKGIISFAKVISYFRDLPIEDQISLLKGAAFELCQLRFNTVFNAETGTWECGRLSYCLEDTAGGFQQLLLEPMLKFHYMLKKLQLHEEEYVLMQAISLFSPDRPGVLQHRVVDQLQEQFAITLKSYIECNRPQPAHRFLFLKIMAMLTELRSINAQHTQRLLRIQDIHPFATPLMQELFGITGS
The data set can be described thus: Activation of human PXR ligand binding domain incubated for 1 hr by TR-FRET assay. The data set is classed as ADME.

Data set [3] has as its target Transient receptor potential cation channel subfamily M member 8 (Homo sapiens, UniProt Q7Z2W7). Put plainly: Antagonist activity at human TRPM8 transfected in HEK293T cells assessed as reduction in menthol-induced calcium influx measured after 60 mins by Fluo-4 AM dye based fluorescence analysis. The data set is classed as cell-based.
The nature of data set [4]: In vivo antagonist activity at TRPM8 in Sprague-Dawley rat assessed as inhibition of icilin-induced wet dog shakes at 10 mg/kg, po administered 1 hr prior to icilin administration and measured after 5 mins for 5 mins. The data set is classed as functional. Conditions: 1.167 h, time 70 min. The gist of the method: (§1)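 Female rats received vehicle or compound orally. After 1 or 4 h, icilin (1 mg/mL in PEG 400) was given intraperitoneally. Wet-dog shakes were counted for 5 min, starting 5 min after icilin. Results are percent inhibition versus vehicle-treated counts, mean ± SEM (n = 5).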

The subject of data set [5] is Rattus norvegicus. Put plainly: Inhibition of overactive bladder activity in Sprague-Dawley rat assessed as inhibition of cold-induced voiding behaviour by measuring mean voided volume at 10 mg/kg, po administered 1 hr prior to cold exposure and measured at 2 mins interval for 4 hrs (reference value: 0.57 +/- 0.05 ml). The data set is classed as functional. Conditions: time 5 hrs.

The test system of data set [6] is Rattus norvegicus. The data set can be described thus: Inhibition of overactive bladder activity in Sprague-Dawley rat assessed as inhibition of cold-induced voiding behaviour by measuring reduction in voiding frequency at 10 mg/kg, po administered 1 hr prior to cold exposure and measured at 2 mins interval for 4 hrs. The class given is functional, organism-based. To be noted: time 5.0 hrs.

Data set [7] deals with Rattus norvegicus. Put plainly: Inhibition of overactive bladder activity in Sprague-Dawley rat assessed as inhibition of cold-induced voiding behaviour by measuring total voided volume at 10 mg/kg, po administered 1 hr prior to cold exposure and measured at 2 mins interval for 4 hrs (reference value: 5.57 +/-0.27 ml). The class given is functional. To be noted: time 5 hrs.

Data set [8] is described as follows: Drug uptake in rat brain measured after 4 hrs. Conditions: read-out: Drug uptake. The data set is classed as ADME, tissue-based.
Data set [9] can be described thus: Plasma concentration in rat measured after 4 hrs. The data set is classed as ADME, cell-free.
Data set [10] in a line: Ratio of drug level in rat brain to plasma measured after 4 hrs. The class given is ADME, cell-free. Conditions: read-out: BPR.
Data set [11] can be described thus: In vivo antagonist activity at TRPM8 in Sprague-Dawley rat assessed as inhibition of icilin-induced wet dog shakes at 10 mg/kg, po administered 4 hrs prior to icilin administration and measured after 5 mins for 5 mins. To be noted: 4.167 h, time 250 min. The data set is classed as functional. In short, it runs like this: as §1
Data set [12] can be described thus: Toxicity in mouse assessed as convulsions at 300 mg/kg, po. The class given is organism-based. To be noted: in vivo.
Data set [13] concerns the target Transient receptor potential cation channel subfamily M member 8 (Rattus norvegicus, UniProt Q8R455). Put plainly: Antagonist activity at rat TRPM8 transfected in HEK293T cells assessed as reduction in menthol-induced calcium influx measured after 60 mins by Fluo-4 AM dye based fluorescence analysis. The data set is classed as cell-based. The gist of the method:
(§2)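 HEK293T cells were seeded at 5 × 10⁴ cells/well in DMEM with 10% FBS and transfected 4 h later. The vectors were pcDNA3.1 for TRPM8, TRPA1 and TRPV4, and pCI-neo for TRPV1. After 2 days, cells were dye-loaded for 60 min at 37 °C: Fluo-4 AM for TRPM8, TRPA1 and TRPV1, Fura-2 AM for TRPV4. Calcium was read on an FDSS reader. IC50 came from nonlinear regression, mean ± SEM (n = 3).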

A short description of data set [14]: Cmax in Sprague-Dawley rat at 3 mg/kg, po measured upto 6 hrs by LC-MS/MS analysis. The data set is classed as ADME, organism-based. To be noted: in vivo. Also on record: route oral, dose 3 mg/kg, time <=6. In short, it runs like this:
(§3)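 Rats were given a single oral or intravenous dose. Blood was taken from the jugular vein at 2, 15 and 30 min and at 1, 2, 4 and 6 h. Plasma levels were measured by LC-MS/MS. Each parameter was calculated from the mean plasma concentration of three animals.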

Data set [15] is described as follows: Tmax in Sprague-Dawley rat at 3 mg/kg, po by LC-MS/MS analysis. Conditions: in vivo, time <=6 hrs. The class given is ADME, organism-based. The gist of the method: as §3
A short description of data set [16]: AUC (0 to infinity) in Sprague-Dawley rat at 1 mg/kg, iv by LC-MS/MS analysis. The class given is ADME, organism-based. To be noted: in vivo. Also on record: time infinity, route intravenous, dose 1 mg/kg. The gist of the method:
as §3

Data set [17] can be described thus: AUC (0 to infinity) in Sprague-Dawley rat at 3 mg/kg, po by LC-MS/MS analysis. The data set is classed as ADME, organism-based. Also on record: time infinity, route oral, dose 3 mg/kg. To be noted: in vivo. The gist of the method: as §3
Data set [18] is described as follows: Half life in Sprague Dawley rat at 1 mg/kg, iv by LC-MS/MS analysis. The data set is classed as ADME, organism-based. Conditions: in vivo. The gist of the method: as §3
Data set [19] can be described thus: Total clearance in Sprague-Dawley rat at 1 mg/kg, iv measured upto 6 hrs by LC-MS/MS analysis. Conditions: in vivo. The class given is ADME, organism-based. The gist of the method:
as §3

Data set [20] is described as follows: Volume of distribution at steady state in Sprague-Dawley rat at 1 mg/kg, iv measured upto 6 hrs by LC-MS/MS analysis. The class given is ADME, organism-based. To be noted: in vivo, read-out: Vdss. The gist of the method:
as §3

A short description of data set [21]: Oral bioavailability in Sprague-Dawley rat at 3 mg/kg measured upto 6 hrs by LC-MS/MS analysis. To be noted: in vivo. The class given is ADME, organism-based. The gist of the method:
as §3

Data set [22] has as its target Transient receptor potential cation channel subfamily A member 1 (Homo sapiens, UniProt O75762). The data set can be described thus: Inhibition of human TRPA1 transfected in HEK293T cells assessed as reduction in AITC-induced calcium influx measured after 60 mins by Fluo-4 AM dye based fluorescence analysis. The class given is cell-based. The gist of the method:
as §2

Data set [23] deals with Transient receptor potential cation channel subfamily V member 1 (Homo sapiens, UniProt Q8NER1). The data set can be described thus: Inhibition of human TRPV1 transfected in HEK293T cells assessed as reduction in capsaicin-induced calcium influx measured after 60 mins by Fluo-4 AM dye based fluorescence analysis. The data set is classed as cell-based. In short, it runs like this:
as §2

Data set [24] deals with Transient receptor potential cation channel subfamily V member 4 (Homo sapiens, UniProt Q9HBA0). Put plainly: Inhibition of human TRPV4 transfected in HEK293T cells assessed as reduction in RN1747-induced calcium influx measured after 60 mins by Fura-2 AM dye based fluorescence analysis. The class given is cell-based. In short, it runs like this: as §2
Transient receptor potential cation channel subfamily V member 4, sequence (Q9HBA0 whole entry): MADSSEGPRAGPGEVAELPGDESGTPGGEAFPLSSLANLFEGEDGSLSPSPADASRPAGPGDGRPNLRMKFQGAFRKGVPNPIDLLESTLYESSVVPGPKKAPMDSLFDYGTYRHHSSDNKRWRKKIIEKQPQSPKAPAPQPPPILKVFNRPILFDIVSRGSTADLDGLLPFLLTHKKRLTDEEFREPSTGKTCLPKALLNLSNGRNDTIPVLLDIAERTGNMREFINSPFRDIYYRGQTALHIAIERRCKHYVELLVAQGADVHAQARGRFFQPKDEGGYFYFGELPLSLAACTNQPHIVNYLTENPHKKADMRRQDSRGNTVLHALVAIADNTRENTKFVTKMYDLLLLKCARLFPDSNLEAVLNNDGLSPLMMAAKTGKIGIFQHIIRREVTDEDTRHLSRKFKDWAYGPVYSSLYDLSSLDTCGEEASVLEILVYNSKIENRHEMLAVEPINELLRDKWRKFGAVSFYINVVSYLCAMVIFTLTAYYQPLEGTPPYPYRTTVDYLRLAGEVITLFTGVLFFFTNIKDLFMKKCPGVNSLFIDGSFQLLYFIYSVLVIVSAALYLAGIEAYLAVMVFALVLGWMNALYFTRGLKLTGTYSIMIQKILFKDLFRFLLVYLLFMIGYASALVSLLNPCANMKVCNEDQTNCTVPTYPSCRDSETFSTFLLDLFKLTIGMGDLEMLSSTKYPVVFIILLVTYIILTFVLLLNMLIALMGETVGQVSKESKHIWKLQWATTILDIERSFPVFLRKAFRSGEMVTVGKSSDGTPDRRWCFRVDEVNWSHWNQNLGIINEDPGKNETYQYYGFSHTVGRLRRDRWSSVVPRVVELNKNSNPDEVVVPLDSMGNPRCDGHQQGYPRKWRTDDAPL

The structures appear in SMILES notation. Active and inactive are the calls of the source. No cut-off for these calls is given here.

Transient receptor potential cation channel subfamily A member 1, sequence (O75762 whole entry): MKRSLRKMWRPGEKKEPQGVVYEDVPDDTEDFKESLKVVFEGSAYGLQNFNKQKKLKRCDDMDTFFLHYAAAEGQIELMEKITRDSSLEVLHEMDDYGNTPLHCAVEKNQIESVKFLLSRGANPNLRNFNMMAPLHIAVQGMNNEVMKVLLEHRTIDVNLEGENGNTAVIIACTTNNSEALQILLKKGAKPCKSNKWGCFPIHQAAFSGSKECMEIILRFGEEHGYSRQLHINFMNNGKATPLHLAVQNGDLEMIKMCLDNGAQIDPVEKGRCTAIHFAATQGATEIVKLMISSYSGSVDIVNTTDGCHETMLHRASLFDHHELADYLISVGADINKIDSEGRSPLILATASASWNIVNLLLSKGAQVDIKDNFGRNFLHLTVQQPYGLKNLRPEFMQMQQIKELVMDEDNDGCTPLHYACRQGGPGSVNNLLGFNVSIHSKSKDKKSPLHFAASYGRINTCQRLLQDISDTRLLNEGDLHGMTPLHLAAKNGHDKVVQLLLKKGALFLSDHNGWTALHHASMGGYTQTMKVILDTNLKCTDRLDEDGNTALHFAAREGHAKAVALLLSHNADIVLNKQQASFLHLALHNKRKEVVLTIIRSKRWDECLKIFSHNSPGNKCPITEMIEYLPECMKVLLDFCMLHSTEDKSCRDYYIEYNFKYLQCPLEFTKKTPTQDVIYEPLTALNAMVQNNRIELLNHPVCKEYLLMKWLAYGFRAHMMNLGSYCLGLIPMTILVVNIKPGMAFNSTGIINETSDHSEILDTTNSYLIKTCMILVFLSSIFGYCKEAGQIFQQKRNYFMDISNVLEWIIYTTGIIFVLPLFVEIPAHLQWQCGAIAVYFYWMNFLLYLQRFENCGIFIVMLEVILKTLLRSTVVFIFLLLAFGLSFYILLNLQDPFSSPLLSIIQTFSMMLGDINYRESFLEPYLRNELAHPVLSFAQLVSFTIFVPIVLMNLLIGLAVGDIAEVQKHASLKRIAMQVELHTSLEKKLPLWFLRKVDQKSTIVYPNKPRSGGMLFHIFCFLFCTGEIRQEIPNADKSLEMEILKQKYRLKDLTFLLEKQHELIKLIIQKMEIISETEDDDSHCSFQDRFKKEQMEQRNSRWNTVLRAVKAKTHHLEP
Transient receptor potential cation channel subfamily M member 8 (Homo sapiens, UniProt Q7Z2W7), sequence (Q7Z2W7 whole entry): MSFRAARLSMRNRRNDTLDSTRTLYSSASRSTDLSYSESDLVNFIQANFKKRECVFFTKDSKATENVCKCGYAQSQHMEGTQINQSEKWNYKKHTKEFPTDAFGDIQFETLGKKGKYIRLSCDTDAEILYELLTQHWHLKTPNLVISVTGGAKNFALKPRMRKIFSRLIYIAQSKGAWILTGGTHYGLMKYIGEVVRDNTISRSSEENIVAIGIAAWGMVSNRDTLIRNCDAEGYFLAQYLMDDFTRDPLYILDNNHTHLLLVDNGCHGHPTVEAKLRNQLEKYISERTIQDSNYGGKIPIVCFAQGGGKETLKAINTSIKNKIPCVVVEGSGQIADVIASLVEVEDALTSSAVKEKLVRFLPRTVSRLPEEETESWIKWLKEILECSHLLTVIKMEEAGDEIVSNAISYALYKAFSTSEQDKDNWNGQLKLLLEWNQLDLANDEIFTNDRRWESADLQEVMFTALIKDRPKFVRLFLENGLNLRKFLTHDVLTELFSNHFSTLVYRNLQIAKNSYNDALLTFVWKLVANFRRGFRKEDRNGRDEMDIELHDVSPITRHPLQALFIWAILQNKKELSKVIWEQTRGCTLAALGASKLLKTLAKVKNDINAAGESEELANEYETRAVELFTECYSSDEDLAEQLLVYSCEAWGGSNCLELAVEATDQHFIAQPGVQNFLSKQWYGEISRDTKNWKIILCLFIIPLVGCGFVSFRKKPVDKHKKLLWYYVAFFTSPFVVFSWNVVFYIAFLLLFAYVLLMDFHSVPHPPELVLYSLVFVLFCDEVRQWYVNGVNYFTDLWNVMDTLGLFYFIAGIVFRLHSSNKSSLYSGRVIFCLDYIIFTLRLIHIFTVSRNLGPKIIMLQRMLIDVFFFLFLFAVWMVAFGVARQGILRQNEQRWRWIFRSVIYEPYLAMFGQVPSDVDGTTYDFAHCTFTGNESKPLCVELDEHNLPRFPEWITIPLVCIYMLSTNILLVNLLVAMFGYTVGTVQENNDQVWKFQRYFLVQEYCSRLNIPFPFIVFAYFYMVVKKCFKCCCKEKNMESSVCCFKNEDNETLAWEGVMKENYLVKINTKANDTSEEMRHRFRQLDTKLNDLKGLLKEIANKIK
Transient receptor potential cation channel subfamily M member 8 (Rattus norvegicus, UniProt Q8R455), sequence (Q8R455 whole entry): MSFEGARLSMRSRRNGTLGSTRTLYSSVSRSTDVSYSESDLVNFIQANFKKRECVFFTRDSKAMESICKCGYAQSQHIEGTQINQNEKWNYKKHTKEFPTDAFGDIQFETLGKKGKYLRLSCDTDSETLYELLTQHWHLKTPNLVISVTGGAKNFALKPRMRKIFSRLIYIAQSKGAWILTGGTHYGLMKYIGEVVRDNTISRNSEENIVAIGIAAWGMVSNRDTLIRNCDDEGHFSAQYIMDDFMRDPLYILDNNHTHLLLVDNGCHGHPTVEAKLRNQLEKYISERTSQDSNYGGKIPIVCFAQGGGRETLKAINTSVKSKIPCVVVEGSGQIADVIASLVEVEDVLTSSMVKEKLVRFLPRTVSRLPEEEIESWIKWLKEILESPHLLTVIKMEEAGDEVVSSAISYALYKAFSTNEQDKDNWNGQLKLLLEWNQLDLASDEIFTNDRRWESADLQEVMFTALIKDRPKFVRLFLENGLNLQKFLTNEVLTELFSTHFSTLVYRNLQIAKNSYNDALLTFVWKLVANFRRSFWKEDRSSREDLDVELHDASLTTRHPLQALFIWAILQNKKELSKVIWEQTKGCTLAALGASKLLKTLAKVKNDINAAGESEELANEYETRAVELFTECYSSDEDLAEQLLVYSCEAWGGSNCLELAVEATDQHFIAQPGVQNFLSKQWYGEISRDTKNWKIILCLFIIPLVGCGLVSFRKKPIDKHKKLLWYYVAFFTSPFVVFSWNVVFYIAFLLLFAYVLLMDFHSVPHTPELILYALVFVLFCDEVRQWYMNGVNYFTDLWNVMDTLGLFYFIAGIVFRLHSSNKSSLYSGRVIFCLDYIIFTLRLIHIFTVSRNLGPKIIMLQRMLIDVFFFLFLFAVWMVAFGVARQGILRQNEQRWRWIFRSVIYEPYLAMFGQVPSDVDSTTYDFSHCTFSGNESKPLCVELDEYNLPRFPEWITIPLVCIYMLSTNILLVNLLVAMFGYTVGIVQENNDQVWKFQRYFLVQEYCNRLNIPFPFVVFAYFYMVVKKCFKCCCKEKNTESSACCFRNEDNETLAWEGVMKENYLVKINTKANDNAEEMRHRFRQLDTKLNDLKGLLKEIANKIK

On to `COc1ncccc1C(=O)N([C@@H]1CCc2c(F)cc(Cl)cc21)[C@@H](C(N)=O)c1ccccc1`, for which, in [1], the inhibition at 10 min, 10 µM is 22%.
Consider `NC(=O)[C@@H](c1ccccc1)N(C(=O)c1cccnc1)[C@@H]1CCc2c(F)cc(F)cc21`, for which the midpoint of the response in [2], the EC50, lay at 47 µM.
Same read-out and setting: as for `C[C@H](c1cc(F)cc(F)c1)N(C(=O)c1ccccc1O)[C@@H](C(N)=O)c1ccccc1`, the figure is 12 µM.
Consider `NC(=O)[C@@H](c1ccccc1)N(C(=O)c1cccnc1N)[C@@H]1CCc2c(F)cc(Cl)cc21`, for which the inhibition at 10 min, 10 µM in data set [1] was found to be 18%.
Regarding `NC(=O)[C@@H](c1ccccc1)N(C(=O)c1ccccc1)[C@@H]1CCc2ncccc21`, the IC50 in data set [3] is 19.5 µM.
Compound `C[C@H](c1cc(F)cc(F)c1)N(C(=O)c1ccccc1)[C@@H](C(N)=O)c1ccccc1` had an EC50 in [2] of 10.3 µM. Besides, the inhibition at 10 min, 10 µM in data set [1] was 27%. The inhibition in vivo at 10 mg/kg in data set [4] is 100%; in data set [11] it was 97%. Also, the results for the Activity in data set [5] and in data set [7] were 0.75 mL and 5.81 mL, respectively. Besides, in data set [6], the inhibition result is “Active”. The concentration at 4 h turned out to be 171 µM in data set [8] and 103 µM in data set [9]. For the same compound, in [10], the Kp at 4 h stood at 1.66.
In turn, `NC(=O)[C@@H](c1ccccc1)N(C(=O)c1cccnc1)[C@@H]1CCc2c(F)cc(Cl)cc21` gave an EC50 in data set [2] of 131 µM. Besides, in [1], the inhibition at 10 min, 10 µM was determined as 65%. Also, in data set [12], the Activity result was “Non-Toxic”.
As to `Cc1ncccc1C(=O)N([C@@H]1CCc2c(F)cc(Cl)cc21)[C@@H](C(N)=O)c1ccccc1`, in [1], the inhibition at 10 min, 10 µM turned out to be 17%. Besides, the IC50 in data set [13] was 0.08 µM; in [22], above 30 µM; in [23] it was above 30 µM; in [24], above 30 µM. This compound returned a Cmax in data set [14] of 466 ng/mL. For the same compound, in [15], the Tmax was 40 min. Further, the AUC(0-inf) is 674 ng·h/mL in [16] and 1110 ng·h/mL in [17]. Besides, in data set [18], the half-life amounted to 64 min. Moreover, the clearance in [19] is 25 mL/min/kg. Moreover, the Vd in data set [20] was found to be 1.89 L/kg. Moreover, the bioavailability in data set [21] was determined as 55%. In [12], the Activity entry is listed as “Non-Toxic”.
